Measured values reported in ChEMBL document CHEMBL3351355, “Structure-affinity/activity relationships of 1,4-dioxa-spiro[4.5]decane based ligands at α1 and 5-HT1A receptors” (Eur J Med Chem, 2014).

Tests used:
[1] = biological target: T1, Alpha-1D adrenergic receptor (Homo sapiens, UniProt P25100); experiment: Displacement of [3H]prazosin from human recombinant alpha1D adrenoceptor expressed in CHO cells after 30 mins by liquid scintillation counting; format: cell-based
T1 sequence (P25100 whole entry): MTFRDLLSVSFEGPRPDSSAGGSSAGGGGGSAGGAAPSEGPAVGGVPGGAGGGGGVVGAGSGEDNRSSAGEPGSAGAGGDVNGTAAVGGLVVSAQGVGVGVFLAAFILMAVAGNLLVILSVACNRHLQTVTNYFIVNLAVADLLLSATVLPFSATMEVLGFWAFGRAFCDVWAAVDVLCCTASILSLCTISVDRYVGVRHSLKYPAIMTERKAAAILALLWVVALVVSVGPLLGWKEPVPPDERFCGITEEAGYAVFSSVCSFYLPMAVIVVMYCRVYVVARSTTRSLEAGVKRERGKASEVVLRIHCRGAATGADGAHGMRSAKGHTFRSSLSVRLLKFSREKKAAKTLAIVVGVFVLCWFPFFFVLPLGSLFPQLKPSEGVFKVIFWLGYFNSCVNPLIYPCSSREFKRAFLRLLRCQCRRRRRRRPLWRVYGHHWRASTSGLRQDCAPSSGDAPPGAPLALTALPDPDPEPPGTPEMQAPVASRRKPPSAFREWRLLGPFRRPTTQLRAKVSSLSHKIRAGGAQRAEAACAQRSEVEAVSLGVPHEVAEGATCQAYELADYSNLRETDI
Method in brief: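 CHO cells were stably transfected by electroporation with each human α1 subtype. Membranes (70 µg protein) were incubated in 50 mM Tris pH 7.4 with 0.1–0.4 nM [3H]prazosin and competitor (1 pM–1 µM) for 30 min at 25 °C. Nonspecific binding with 10 µM tamsulosin. Filtration and scintillation counting. pKi from 2–3 experiments in duplicate.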

[2] = biological target: T2, 5-hydroxytryptamine receptor 1A (Homo sapiens, UniProt P08908); experiment: Displacement of [3H]8-OH-DPAT from human recombinant 5-HT1A receptor expressed in HeLa cells after 30 mins by liquid scintillation counting; format: cell-based
T2 sequence (P08908 whole entry): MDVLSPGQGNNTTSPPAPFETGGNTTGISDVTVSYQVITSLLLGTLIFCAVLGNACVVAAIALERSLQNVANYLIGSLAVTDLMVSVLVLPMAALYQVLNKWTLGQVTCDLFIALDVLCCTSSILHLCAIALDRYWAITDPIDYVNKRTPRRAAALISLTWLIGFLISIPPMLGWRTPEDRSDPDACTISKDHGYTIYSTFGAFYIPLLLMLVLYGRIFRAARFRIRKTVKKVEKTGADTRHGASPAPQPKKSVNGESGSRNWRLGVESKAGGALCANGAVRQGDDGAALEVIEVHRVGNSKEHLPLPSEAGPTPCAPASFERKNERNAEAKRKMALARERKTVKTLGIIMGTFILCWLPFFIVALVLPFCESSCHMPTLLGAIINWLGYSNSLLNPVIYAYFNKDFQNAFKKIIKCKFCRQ
Method in brief: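 HeLa cells stably carrying genomic clone G-21 were grown in DMEM with 10% FCS, then lysed in Tris/EDTA pH 7.4. Membranes (80–90 µg protein) were incubated in 50 mM Tris, 2.5 mM MgCl2, 10 µM pargyline, pH 7.4, with 1 nM [3H]8-OH-DPAT and competitor (1 pM–1 µM) for 30 min at 30 °C, in triplicate. Nonspecific binding with 10 µM 5-HT. pKi from 2–3 experiments.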

[3] = biological target: T3, Alpha-1B adrenergic receptor (Rattus norvegicus) (UniProt P15823); experiment: Antagonist activity at alpha1B adrenoceptor in Wistar rat spleen assessed as phenylephrine-induced contractions after 30 mins
T3 sequence (whole entry): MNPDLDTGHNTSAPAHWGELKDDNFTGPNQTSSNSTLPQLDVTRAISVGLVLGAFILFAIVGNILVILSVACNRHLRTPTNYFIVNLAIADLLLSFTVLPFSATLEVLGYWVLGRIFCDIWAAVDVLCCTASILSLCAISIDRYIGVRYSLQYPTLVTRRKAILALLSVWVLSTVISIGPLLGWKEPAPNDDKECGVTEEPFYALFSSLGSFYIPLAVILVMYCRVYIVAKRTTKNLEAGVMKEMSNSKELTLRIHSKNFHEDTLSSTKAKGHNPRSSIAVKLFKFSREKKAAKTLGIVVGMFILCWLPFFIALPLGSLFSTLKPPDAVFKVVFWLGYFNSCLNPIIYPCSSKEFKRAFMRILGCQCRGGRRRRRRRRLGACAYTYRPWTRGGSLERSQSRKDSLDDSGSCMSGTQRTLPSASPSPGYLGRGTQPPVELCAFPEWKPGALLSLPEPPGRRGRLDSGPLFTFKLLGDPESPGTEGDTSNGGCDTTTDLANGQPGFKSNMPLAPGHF
Method in brief: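 Spleen strips (bisected longitudinally) in Krebs with 4 µM propranolol, 1 g resting tension, 2 h equilibration. Cumulative phenylephrine curves recorded isometrically at 30 min intervals, the first discarded and the second used as control. Antagonist pre-equilibrated 30 min before a repeat agonist curve.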

[4] = species: Rattus norvegicus; experiment: Selectivity ratio of Kb for alpha1B adrenoceptor in Wistar rat spleen to Kb for alpha1A adrenoceptor in Wistar rat vas deferans; format: tissue-based
[5] = biological target: T4, Alpha-1A adrenergic receptor (Homo sapiens, UniProt P35348); experiment: Displacement of [3H]prazosin from human recombinant alpha1A adrenoceptor expressed in CHO cells after 30 mins by liquid scintillation counting
T4 sequence (P35348 whole entry): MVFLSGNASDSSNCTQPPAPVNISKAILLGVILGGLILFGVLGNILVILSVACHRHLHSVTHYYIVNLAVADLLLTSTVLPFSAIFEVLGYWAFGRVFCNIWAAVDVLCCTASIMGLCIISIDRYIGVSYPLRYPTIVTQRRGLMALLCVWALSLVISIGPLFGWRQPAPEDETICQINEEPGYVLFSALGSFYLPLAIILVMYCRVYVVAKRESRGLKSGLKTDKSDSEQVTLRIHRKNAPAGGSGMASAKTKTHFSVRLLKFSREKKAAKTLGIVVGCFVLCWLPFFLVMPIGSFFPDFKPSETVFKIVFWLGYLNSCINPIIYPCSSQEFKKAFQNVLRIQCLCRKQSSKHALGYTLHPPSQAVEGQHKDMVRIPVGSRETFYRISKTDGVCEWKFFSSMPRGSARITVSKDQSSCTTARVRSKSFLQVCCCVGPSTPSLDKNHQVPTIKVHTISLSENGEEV

SMILES	Ki [1] [nM]	Ki [2] [nM]	pKb [3]	Ratio [4]	Ki [5] [nM]
COc1ccccc1N1CCN(CC2COC3(CCN(S(=O)(=O)c4ccc(C)cc4)CC3)O2)CC1 (centres undefined)	10.7	26.9	7.91	3.23	4.57
COc1ccccc1N1CCN(CC2COC3(CCN(S(=O)(=O)c4cccc([N+](=O)[O-])c4)CC3)O2)CC1 (centres undefined)	0.912	43.7	8.14	1.48	3.02
COc1ccccc1N1CCN(CC2COC3(CCN(C(=O)C4CCCCC4)CC3)O2)CC1 (centres undefined)	39.8	20.4	7.33	2.4	30.9
COc1ccccc1N1CCN(CC2COC3(CCN(C(C)=O)CC3)O2)CC1 (centres undefined)	89.1	64.6	7.72	3.55	60.3
COc1ccccc1N1CCN(CC2COC3(CCN(c4ccccn4)CC3)O2)CC1 (centres undefined)	22.9	8.91	7.86	1.7	17.8
COc1ccccc1N1CCN(CC2COC3(CCS(=O)(=O)CC3)O2)CC1 (centres undefined)	51.3	81.3	7.66	2.09	9.77
COc1ccccc1N1CCN(CC2COC3(CCN(C(=O)NC(C)(C)C)CC3)O2)CC1 (centres undefined)	35.5	87.1	7.42	0.61	12.6
COc1ccccc1N1CCN(CC2COC3(CCOCC3)O2)CC1 (centres undefined)	25.1	46.8	7.17	0.41	17
COc1ccccc1N1CCN(CC2COC3(CCCCC3)O2)CC1 (centres undefined)	> 1000	5.13	6.72	0.87	–
COc1ccccc1N1CCN(CC2COC3(CCN(S(=O)(=O)c4ccc(OC(F)(F)F)cc4)CC3)O2)CC1 (centres undefined)	26.3	69.2	7.74	5.75	8.91
COc1ccccc1N1CCN(CC2COC3(CCN(Cc4ccccc4)CC3)O2)CC1 (centres undefined)	4.68	14.5	7.18	0.29	6.76
COc1ccccc1N1CCN(CC2COC3(CCN(S(=O)(=O)c4ccc([N+](=O)[O-])cc4)CC3)O2)CC1 (centres undefined)	5.75	24.5	7.75	1.02	5.25
COc1ccccc1N1CCN(CC2COC3(CCN(S(=O)(=O)c4ccc(Cl)cc4)CC3)O2)CC1 (centres undefined)	7.08	37.2	7.36	1.32	6.46
COc1ccccc1N1CCN(CC2COC3(CCN(S(=O)(=O)c4ccccc4)CC3)O2)CC1 (centres undefined)	12.3	52.5	7.94	2.88	7.94
COc1ccccc1N1CCN(CC2COC3(CCN(C(=O)c4ccco4)CC3)O2)CC1 (centres undefined)	28.2	42.7	7.69	1.82	21.4
COc1ccccc1N1CCN(CC2COC3(CCN(C(=O)C4CCCN4)CC3)O2)CC1 (centres undefined)	26.9	36.3	7.86	2.69	11.7
COc1ccccc1N1CCN(CC2COC3(CCN(C(=O)C(F)(F)F)CC3)O2)CC1 (centres undefined)	417	324	8	10.7	> 1000
CCCCNC(=O)N1CCC2(CC1)OCC(CN1CCN(c3ccccc3OC)CC1)O2 (centres undefined)	19.1	79.4	7.4	1.04	20
COc1ccccc1N1CCN(CC2COC3(CCN(C(=O)c4ccc(C(F)(F)F)cc4)CC3)O2)CC1 (centres undefined)	11	50.1	8.33	3.47	10.2
COc1ccccc1N1CCN(CC2COC3(CCN(c4ccccc4)CC3)O2)CC1 (centres undefined)	8.13	15.8	7.56	0.6	6.46
COc1ccccc1N1CCN(CC2COC3(CCN(C(=O)Nc4ccccc4)CC3)O2)CC1 (centres undefined)	13.2	33.1	8.18	9.12	12
COc1ccccc1N1CCN(CC2COC3(CCN(C(=O)c4ccccc4)CC3)O2)CC1 (centres undefined)	20.4	58.9	8.19	3.02	10.7
COc1ccccc1N1CCN(CC2COC3(CCN(S(=O)(=O)c4cccs4)CC3)O2)CC1 (centres undefined)	9.77	60.3	8.05	3.89	7.94
